Data on one molecule can be found in ChEMBL document CHEMBL4842338, “System-oriented optimization of multi-target 2,6-diaminopurine derivatives: Easily accessible broad-spectrum antivirals active against flaviviruses, influenza virus and SARS-CoV-2” (Eur J Med Chem, 2021).

The source made the active and inactive calls. The rule behind the calls is not given here.

Data set [1] has as its system Influenza A virus. Put plainly: Antiviral activity against Influenza A Puerto Rico/8/34/H1N1 infected in human A549 cells assessed as reduction in viral protein expression at 20 uM pretreated for 2 hrs followed by staining with anti-Flu antibody observed at 24 hrs post infection by In-cell western assay. Format: functional, organism-based. To be noted: A/Puerto Rico/8/1934(H1N1).

In a further data set the test system is Zika virus. Put plainly: Antiviral activity against Zika virus H/PF/2013 infected in pre-seeded Huh-7 cells assessed as inhibition of viral replication incubated for 72 hrs by immunodetection based secondary yield reduction assay. Format: functional, organism-based. To be noted: H/PF/2013, Huh-7, 72 h.
The subject of the next data set is SARS-CoV-2. Put plainly: Antiviral activity against SARS-COV 2 infected in human Calu-3 cells assessed as inhibition of viral replication at MOI of 0.01 followed by removal of test compound after cell virus adsorption incubated for 72 hrs by ENTRY-DYRA method. The note with it: Severe acute respiratory syndrome coronavirus 2, Calu-3, 72 h. The format is functional, organism-based.

Data set [2] in a line: Selectivity index, ratio of CC50 for human A549 cells to IC50 for Influenza A Puerto Rico/8/34/H1N1 infected in human A549 cells. To be noted: read-out: Selectivity Index. Format: toxicity, cell-based. Summed up:
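MDCK or A549 cells (2.5 × 10⁵/well) infected with A/Puerto Rico/8/34 H1N1 for 1 h at 37 °C, then washed. Compound (0.5–20 μM) added in 2% FBS medium for 24 h, with DMSO final ≤0.2%. Virus in supernatants read by hemagglutination. CC₅₀ by MTT (2 × 10⁴ cells/well, same concentrations, 24 h, absorbance 570 nm). SI = CC₅₀/IC₅₀.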

In data set [3] the test system is Influenza A virus. Put plainly: Antiviral activity against Influenza A virus (A/parrot/Ulster/73(H7N1)) infected in human A549 cells assessed as reduction in viral protein expression at 20 uM treated for 2 to 6 hrs post infection and measured following infection of MDCK cells with supernatant for 24 hrs by time-of-addition assay. Format: functional, organism-based. To be noted: time 2-6 hrs.

Data set [4] can be described thus: Inhibition of Dengue virus 2 […] RNA dependent RNA polymerase incubated for 10 mins by picogreen staining based fluorescent analysis (Rvb= 0.27+/-0.03 uM). Also on record: species or system dengue virus type 2.
Data set [5] can be described thus: Stability of the compound in presence of 40 mM H2O2 in ethanol measured after 6 days. To be noted: 144 h; time 6 day. Format: physicochemical.

The IC50 is the midpoint of a concentration-inhibition curve. On to `FC(F)(F)c1cccc(Nc2nc(NCCOc3ccccc3)nc3[nH]cnc23)c1`, for which the outcome with Influenza A virus [1] and with Influenza A virus [3] was Active. Besides, the values for the IC50 (with Zika virus; in the data set on SARS-CoV-2; in data set [4]) were 1100 nM, 1900 nM and 20800 nM, respectively. For the same molecule, the selectivity ratio in data set [2] amounted to 11. Further, in data set [5], the Stabilty entry is recorded as “Unstable”.
